Structures are written as SMILES.

The assay is filed under the species Homo sapiens. The experiment in a line: Inhibitory activity against histamine release from antigen-challenged, sensitized human basophils. It is filed as functional. Particulars: Homo sapiens. The gist of the method: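 Histamine release was induced by antigen challenge of sensitized human basophils in vitro. Compounds were first screened at a single concentration. Those reducing release by more than 50% went on to concentration-response testing to estimate IC50. Values are given with standard error and number of experiments.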
The term IC50 denotes the concentration needed to halve the response being measured. As to `C=CCn1ncc2c(C)nc(C(C)C)n2c1=O`, the IC50 was above 48 µM.

In the case of `CCCc1nc(C)c2c(C(C)C)nnc(S)n12`, the IC50 is above 48 µM.

As for `Cc1nc(C(C)C)n2c(O)nnc(-c3ccccc3)c12`, the IC50 is above 48 µM.

Turning to `COCc1nc(C)c2cnnc(S)n12`, the IC50 is above 48 µM.

On to `CCc1nnc(O)n2c(C(C)(C)C)nc(C)c12`, for which the IC50 is 26 µM.

With `C=CCn1ncc2c(C)nc(CCC)n2c1=O`, the IC50 is 40 µM.

With `CCOC(=O)C(C)Sc1nncc2cncn12` (stereo not given), the IC50 is above 48 µM.

Consider `CCc1nc(C)c2cnn(CC)c(=O)n12`, for which the IC50 was 75.6 µM.

On to `CCCc1nc(C)c2c(-c3ccccc3)nnc(O)n12`, for which the IC50 is above 48 µM.

Consider `CCCc1nc(C)c2c(C)nn(CCC)c(=O)n12`, for which the IC50 was above 48 µM.

Turning to `C=CCn1ncc2cnc(C)n2c1=O`, the IC50 was above 48 µM.

With `CCCc1nc(C)c2cnn(CC)c(=O)n12`, the IC50 was above 48 µM.

On to `C=CCn1ncc2c(C)nc(Cc3ccccc3)n2c1=O`, for which the IC50 was above 48 µM.

Regarding `Cc1nnc(S)n2cncc12`, the IC50 was above 48 µM.

As for `C=CCn1ncc2c(C)nc(CC)n2c1=O`, the IC50 is above 48 µM.

In the case of `CCCc1nc(C)c2cnn(CC3CC3)c(=O)n12`, the IC50 was above 48 µM.

On to `CCCc1nc(C)c2c(-c3ccccc3)nnc(Nc3cc[nH]n3)n12`, for which the IC50 was above 48 µM.

In the case of `Oc1nncc2c(Br)nc(Cc3ccccc3)n12`, the IC50 was above 48 µM.

In the case of `c1ncn2c(N3CCCCC3)nncc12`, the IC50 was above 48 µM.

`C=CCn1ncc2c(C)nc(C(C)(C)C)n2c1=O`: the IC50 was above 48 µM.

With `COCc1nc(Br)c2c(Br)nnc(O)n12`, the IC50 was above 48 µM.

Regarding `CCCc1nc(C)c2c(C)nn(CC(=O)O)c(=O)n12`, the IC50 was above 48 µM.

Turning to `CCCc1nnc(S)n2c(CCC)nc(C)c12`, the IC50 was above 48 µM.

In the case of `CCCc1nc(C)c2c(C)nn(CC(=O)c3ccccc3)c(=O)n12`, the IC50 is above 48 µM.

`CC(C)(C)c1ncc2cnnc(O)n12`: the IC50 was above 48 µM.

Regarding `C=CCn1ncc2c(C)nc(CCC)n2c1=S`, the IC50 is above 48 µM.

For the compound `CCOC(=O)CSc1nncc2c(C)ncn12`, the IC50 was above 48 µM.

In the case of `CCCc1nc(C)c2c(CC)nnc(S)n12`, the IC50 was above 48 µM.

Turning to `CCCc1nc(C)c2cnnc(NCCN(C)C)n12`, the IC50 was above 48 µM.

Consider `CCCCCCCCCCCCCCCCCc1ncc2cnnc(S)n12`, for which the IC50 was above 48 µM.

For `CCCc1nc(C)c2n1C(SC)=NNC2c1ccccc1` (stereo not given), the IC50 is above 48 µM.

As for `C=CCn1ncc2c(Br)nc(CCC)n2c1=O`, the IC50 was above 48 µM.

Consider `c1ccc(C(c2ccccc2)N2CCN(c3nncc4cncn34)CC2)cc1`, for which the IC50 was above 48 µM.

`Cc1ncn2c(S)nncc12`: the IC50 is above 48 µM.

For `C=CCn1ncc2c(Br)nc(Cc3ccccc3)n2c1=O`, the IC50 was above 48 µM.

With `CCCc1nc(C)c2cnn(CC(O)CO)c(=O)n12` (stereo not given), the IC50 was above 48 µM.

With `Cc1nc(C)n2c(O)nncc12`, the IC50 is above 48 µM.

As for `COCc1ncc2cnnc(NCCN(C)C)n12`, the IC50 was above 48 µM.

On to `CNc1nncc2c(C)ncn12`, for which the IC50 was above 48 µM.

For the compound `CCCc1nc(C)c2c(C)nnc(S)n12`, the IC50 is 45 µM.

On to `CCc1nc(C)c2cnnc(S)n12`, for which the IC50 was above 48 µM.

In the case of `CCCc1nc(C)c2c(C)nn(CC)c(=O)n12`, the IC50 is above 48 µM.

In the case of `CCCc1nn(C)c(=O)n2c(CCC)nc(C)c12`, the IC50 was 18 µM.

Turning to `CCCc1nc(C)n2c(O)nncc12`, the IC50 is above 48 µM.

Turning to `C=CCn1ncc2c(C)nc(C)n2c1=O`, the IC50 amounted to 73 µM.

For `CCCc1nc(C)c2c(C(C)C)nnc(O)n12`, the half-inhibitory concentration (IC50) was above 48 µM.

In the case of `CCCc1nc(C)c2c(C)nn(CC(O)CO)c(=O)n12` (stereo not given), the IC50 was above 48 µM.

Take `CCCc1ncn2c(S)nncc12`: the IC50 was above 48 µM.

For the compound `CCc1nc(C)c2cnnc(O)n12`, the IC50 is above 48 µM.

Regarding `CCc1nc(C)c2c(-c3ccccc3)nnc(O)n12`, the IC50 was above 48 µM.

Consider `CCO/C(O)=C\c1nncc2cncn12`, for which the IC50 is above 48 µM.

Regarding `CCCOc1ccccc1-c1ncc2cnnc(O)n12`, the IC50 was above 48 µM.

In the case of `CCCc1ncc2cnnc(SC)n12`, the IC50 is above 48 µM.

As to `CSc1nncc2c(C)nc(C)n12`, the IC50 is above 48 µM.

With `CSc1nnc(-c2ccccc2)c2c(C)nc(C(C)C)n12`, the IC50 is above 48 µM.

Consider `Cc1ncn2c(NN)nncc12`, for which the IC50 is above 48 µM.

On to `CSc1nncc2c(C)nc(C(C)C)n12`, for which the IC50 was above 48 µM.

For `c1ncn2c(NC34CC5CC(CC(C5)C3)C4)nncc12`, the IC50 was above 48 µM.

With `Cc1nc(CC(C)(C)C)n2c(O)nncc12`, the IC50 is above 48 µM.

For `Cc1ncn2c(N(C)C)nncc12`, the half-maximal inhibitory concentration (IC50) is above 48 µM.

As to `CCCc1ncc2cnnc(O)n12`, the IC50 is above 48 µM.

On to `O=C(CSc1nncc2cncn12)c1ccccc1`, for which the IC50 was above 48 µM.

`c1ncn2c(NC3CCCC3)nncc12`: the IC50 is above 48 µM.

Take `CSc1nncc2c(C)ncn12`: the IC50 is above 48 µM.

Take `CCCc1nc(C)c2cnn(C/C=C/C(=O)OCC)c(=O)n12`: the IC50 is above 48 µM.

In the case of `Sc1nncc2cncn12`, the IC50 was above 48 µM.

Turning to `CCCc1nc(C)c2cnnc(O)n12`, the IC50 is 56.8 µM.

With `CCOC(=O)/C(=C(\O)OCC)c1nncc2cncn12`, the IC50 was above 48 µM.

On to `CCOC(=O)CSc1nncc2cnc(C)n12`, for which the IC50 was determined as 52 µM.

On to `Oc1nncc2cncn12`, for which the IC50 is above 48 µM.

With `Cc1ncn2c(Nc3cccnc3)nncc12`, the IC50 is above 48 µM.

As for `CCCc1nnc(O)n2c(C)ncc12`, the half-inhibitory concentration (IC50) is above 48 µM.

On to `Cc1nc(-c2ccccc2)n2c(S)nncc12`, for which the IC50 was above 48 µM.

`Sc1nncc2cnc(-c3ccccc3)n12`: the IC50 is above 48 µM.

`COCc1ncc2cnnc(S)n12`: the IC50 is above 48 µM.

For `Cc1nc(C(C)C)n2c(S)nncc12`, the IC50 was above 48 µM.

On to `C=CCSc1nncc2cnc(COC)n12`, for which the IC50 is 79 µM.

Turning to `CCCc1nc(C)c2c(C)nnc(SC)n12`, the concentration for half-maximal inhibition (IC50) is above 48 µM.

As to `CCCc1ncc2c(C)nnc(O)n12`, the IC50 is above 48 µM.

`C=CCn1ncc2c(CC)ncn2c1=O`: the IC50 is above 48 µM.

On to `Cc1ncn2c(Nc3cccs3)nncc12`, for which the IC50 is above 48 µM.

For `CCc1nc(C)c2c(-c3ccccc3)nnc(SC)n12`, the IC50 is above 48 µM.

As to `O/C(=C/c1nncc2cncn12)c1ccccc1`, the IC50 was 38 µM.

Regarding `CSc1nnc(C)c2c(C)nc(C)n12`, the IC50 was above 48 µM.

`c1ncn2c1C(NC1CCCC1)NN=C2NC1CCCC1` (stereo not given): the IC50 is above 48 µM.

For the compound `CCOC(=O)Cn1ncc2cncn2c1=O`, the IC50 was above 48 µM.

Regarding `CCCc1nc(C)c2cnn(C)c(=O)n12`, the IC50 stood at 20 µM.

Consider `CCCc1ncn2c(SC)nncc12`, for which the half-inhibitory concentration (IC50) is above 48 µM.

Take `C(=C\CSc1nncc2cncn12)/CSc1nncc2cncn12`: the IC50 was above 48 µM.

`Cc1nc(-c2ccccc2)n2c(O)nncc12`: the IC50 was above 48 µM.

`CCCc1nc(C)c2c(C)nn(Cc3ccccc3)c(=O)n12`: the 50% inhibitory concentration (IC50) is above 48 µM.

Turning to `CCCc1nc(C)c2c(CC)nnc(SC)n12`, the IC50 is above 48 µM.

With `CC(C)(C)c1nc(Br)c2cnnc(O)n12`, the concentration for half-maximal inhibition (IC50) stood at 19 µM.

On to `CC(=O)N(C1=NNCC1)c1nncc2c(C)ncn12`, for which the IC50 is above 48 µM.

Regarding `CCn1ncc2cncn2c1=S`, the IC50 is above 48 µM.

On to `Cn1ncc2cnc(Cc3ccccc3)n2c1=O`, for which the IC50 was above 48 µM.

For the compound `Cc1ncn2c(NCc3ccco3)nncc12`, the IC50 was above 48 µM.

For `CCCc1nc(Br)c2c(Br)nnc(O)n12`, the IC50 was 48 µM.

`C=CCSc1nncc2cnc(-c3ccccc3)n12`: the IC50 is above 48 µM.

On to `CCc1nnc(O)n2c(C(C)CC)nc(C)c12` (stereo not given), for which the IC50 amounted to 45 µM.

Take `CC(C)CCSc1nncc2cncn12`: the IC50 is 9 µM.

For the compound `CCCc1nc(C)c2c(C3CC3)nnc(O)n12`, the IC50 is above 48 µM.

Turning to `CCCc1ncc2c(C)nnc(SC)n12`, the IC50 was above 48 µM.

For the compound `Oc1nnc(-c2ccccc2)c2cncn12`, the IC50 was determined as 19 µM.

For `COc1ccc(-c2ncc3cnnc(O)n23)cc1`, the IC50 is above 48 µM.

Take `CCCc1nc(C)c2cnnc(S)n12`: the IC50 was determined as 10 µM.

As for `C=CCn1nc(Br)c2c(Br)nc(CCC)n2c1=O`, the IC50 was above 48 µM.

On to `C=CCSc1nncc2c(C)nc(-c3ccccc3)n12`, for which the 50% inhibitory concentration (IC50) was above 48 µM.

Take `C=CCSc1nncc2c(CC)ncn12`: the IC50 is above 48 µM.

As to `CCCc1nc(C)c2cnnc(SC)n12`, the IC50 is above 48 µM.

Regarding `CC(C)c1ncn2c(O)nncc12`, the IC50 is above 48 µM.

With `Cc1ncn2c(O)nncc12`, the IC50 was above 48 µM.

`CCCc1ncc2cnnc(S)n12`: the IC50 was above 48 µM.

For `CCn1ncc2c(C)nc(C(C)C)n2c1=O`, the IC50 is above 48 µM.

For the compound `C=CCSc1nncc2cnc(C)n12`, the IC50 came out at 61 µM.

On to `COCc1ncc2cnnc(SC)n12`, for which the IC50 was above 48 µM.

On to `CCOC(=O)CSc1nncc2cncn12`, for which the IC50 was above 48 µM.

For `CCCc1nc(C)c2c(C)nn(CC(=O)OCC)c(=O)n12`, the IC50 was above 48 µM.

For the compound `CCCc1nc(C)c2c(C)nn(C)c(=O)n12`, the IC50 was above 48 µM.

In the case of `CCCc1ncc2c(C)nnc(S)n12`, the IC50 was above 48 µM.

`Oc1nncc2cnc(-c3ccccc3)n12`: the IC50 is above 48 µM.

Consider `CCCc1nc(C)c2c(-c3ccccc3)nnc(SC)n12`, for which the IC50 is above 48 µM.

Regarding `CCCc1nc(Br)c2cnnc(O)n12`, the IC50 is above 48 µM.

`CCCc1ncn2c(Nc3cc[nH]n3)nncc12`: the IC50 is above 48 µM.

Regarding `CCc1ncn2c(O)nncc12`, the IC50 was above 48 µM.

As for `CSc1nnc(-c2ccccc2)c2cncn12`, the IC50 is above 48 µM.

In the case of `CCOC(=O)Cn1ncc2cnc(COC)n2c1=O`, the concentration for half-maximal inhibition (IC50) is above 48 µM.

In the case of `Sc1nncc2cnc(-c3cccc(Cl)c3)n12`, the IC50 is above 48 µM.

In the case of `CCOC(=O)CSc1nncc2c(C)nc(C)n12`, the IC50 was above 48 µM.

For the compound `CCCc1nc(C)c2cnnc(SCC(=O)OCC)n12`, the IC50 was above 48 µM.

For the origin of these results see ChEMBL document CHEMBL1122852, “Imidazo[1,5-d][1,2,4]triazines as potential antiasthma agents” (J Med Chem, 1985).
